For orientation: EC30 means the concentration at which the effect reaches the 30% level.

Each structure is given as a SMILES string. Active and inactive are the calls of the source. No cut-off for these calls is given here.

We go through six molecules from ChEMBL document CHEMBL1128436, “Synthesis and biological evaluation of a new series of sterols as potential hypocholesterolemic agents” (1995).

In experiment [1] the target is Low-density lipoprotein receptor (Homo sapiens) (UniProt P01130). Kind of experiment: Capability of derepressing the transcription of Low density lipoprotein receptor promoter in the presence of 25-hydroxycholesterol in CHO cells measured as maximum activity at 20 ug/mL. Type of experiment: cell-based. The gist of the method:
(§1)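 Stably transfected CHO clone S27/B30 (LDL receptor promoter fused to firefly luciferase), grown to confluence (2-3 days, 37 °C, 5% CO2). Then 24 h in serum-free assay medium (DMEM/Ham's F-12 3:1, 0.5% bovine albumin) with 25-hydroxycholesterol 0.5 μg/mL plus compound at 0.30-20 μg/mL from ethanol stock, triplicate wells. Lysate luciferase peak light per μg protein (Coomassie). EC30 = concentration giving 30% rise over control. MA = % specific induction at 20 μg/mL.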

Experiment [2] has the same target. Kind of experiment: Capability of derepressing the transcription of human Low density lipoprotein receptor promoter in the presence of 25-hydroxycholesterol in CHO cells by luciferase assay. The experiment is classed as cell-based. Summed up:
as §1

Experiment [3] deals with CHO. Kind of experiment: Capability of derepressing the transcription of SV40 promoter in CHO cells by luciferase assay; NA= Not active within the test range 0-20 ug/mL. Type of experiment: functional, cell-based. The following applies: Cricetulus griseus. Summed up:
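Counter-screen in CHO clone SV40/LN9, with luciferase driven by the SV40 promoter. Confluent monolayers were given compound at 0.30-20 μg/mL for 24 h in serum-free albumin assay medium, triplicate wells. Lysates were read for luciferase peak luminescence, normalized to lysate protein.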

Experiment [4] relates to Cricetinae gen. sp. Kind of experiment: Total serum cholesterol level with relative to the control value [320(14)] in hamsters at a dose of 0.2% of diet for 1 week. The experiment is classed as functional, Cricetulus griseus.
Experiment [5] concerns Cricetinae gen. sp. Kind of experiment: Serum cholesterol level change relative to the control value [320(14)] in hamsters at a dose of 0.2% of diet for 1 week. The experiment is classed as functional, Cricetulus griseus.
For experiment [6], the species on record is Mesocricetus auratus. Nature of the experiment: Serum cholesterol level change relative to the control value (313(24)) in hamsters at a dose of 0.2% of diet for 1 week.
The species entered for experiment [7] is Mesocricetus auratus. Kind of experiment: Serum cholesterol level change relative to the control value (320(14)) in hamsters at a dose of 0.2% of diet for 1 week.
Experiment [8] concerns Cricetinae gen. sp. Kind of experiment: Total serum cholesterol level with relative to the control value (366(24)) in hamsters at a dose of 0.2% of diet for 1 week. The experiment is classed as functional, Cricetulus griseus.
Experiment [9] has as its system Cricetinae gen. sp. Nature of the experiment: Total serum cholesterol level with relative to the control value (306(27) in hamsters at a dose of 0.2% of diet for 1 week. Type of experiment: functional, Cricetulus griseus.
Experiment [10] deals with Cricetinae gen. sp. Nature of the experiment: Total serum cholesterol level with relative to the control value (320(14)) in hamsters at a dose of 0.2% of diet for 1 week. The experiment is classed as functional, Cricetulus griseus.
In experiment [11] the test system is Cricetinae gen. sp. Kind of experiment: Total serum cholesterol level with relative to the control value (313(24)) in hamsters at a dose of 0.2% of diet for 1 week. The experiment is classed as functional, Cricetulus griseus.
Experiment [12] is filed under the species Mesocricetus auratus. Nature of the experiment: Serum cholesterol level change relative to the control value (333(23)) in hamsters at a dose of 0.2% of diet for 1 week.
Experiment [13] relates to Cricetinae gen. sp. Nature of the experiment: Serum cholesterol level changes with relative to the control value (425(58)) in hamsters at a dose of 0.2% of diet for 1 week. Type of experiment: functional, Cricetulus griseus.
Experiment [14] is filed under the species Mesocricetus auratus. Kind of experiment: Serum cholesterol level change relative to the control value (383(13)) in hamsters at a dose of 0.2% of diet for 1 week.
Experiment [15] is filed under the species Mesocricetus auratus. Nature of the experiment: Serum cholesterol level change relative to the control value (306(27)) was calculated.i n hamsters at a dose of 0.2% of diet for 1 week.
Experiment [16] has as its system Cricetinae gen. sp. Kind of experiment: Total serum cholesterol level with relative to the control value (425(58)) in hamsters at a dose of 0.2% of diet for 1 week. The experiment is classed as functional, Cricetulus griseus.
Experiment [17] relates to CHO. Nature of the experiment: In vitro [1-14C]-acetate]-cholesterol biosynthesis inhibition assay (14CACBI) in CHO cells; neg = Negative :no effect on biosynthesis of cholesterol. Type of experiment: functional, cell-based. The following applies: Cricetulus griseus. The gist of the method: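 Confluent CHO cells in replicate 100 mm dishes were held 20 h in assay medium without 25-hydroxycholesterol, with ethanol vehicle (0.5% v/v) or compound at 20 μg/mL. [1-14C]acetate was then added (final 1 μCi/mL) for 4 h more. Cells were scraped and sonicated, lipids separated, and the cholesterol band scraped and counted by scintillation.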

The test system of experiment [18] is Cricetinae gen. sp. Nature of the experiment: Total serum cholesterol level with relative to the control value (333(23)) in hamsters at a dose of 0.2% of diet for 1 week. The experiment is classed as functional, Cricetulus griseus.
Experiment [19] has as its system Cricetinae gen. sp. Nature of the experiment: Total serum cholesterol level with relative to the control value (383(13)) in hamsters at a dose of 0.2% of diet for 1 week. Type of experiment: functional, Cricetulus griseus.
In experiment [20] the test system is Cricetinae gen. sp. Nature of the experiment: Total serum cholesterol level with relative to the control value (274(23)) in hamsters at a dose of 0.2% of diet for 1 week. The experiment is classed as functional, Cricetulus griseus.
Experiment [21] is filed under the species Mesocricetus auratus. Nature of the experiment: Serum cholesterol level change relative to the control value (366(24)) in hamsters at a dose of 0.2% of diet for 1 week.
For experiment [22], the system named is Cricetinae gen. sp. Kind of experiment: Serum cholesterol level change relative to the control value (274(23)) in hamsters at a dose of 0.2% of diet for 1 week. The experiment is classed as functional, Cricetulus griseus.
Experiment [23] is filed under the species Mesocricetus auratus. Kind of experiment: Serum cholesterol level change relative to the control value [383(13)] in hamsters at a dose of 0.2% of diet for 1 week.
For experiment [24], the system named is Cricetinae gen. sp. Nature of the experiment: Total serum cholesterol level with relative to the control value [383(13)] in hamsters at a dose of 0.2% of diet for 1 week. The experiment is classed as functional, Cricetulus griseus.
The species entered for experiment [25] is Mesocricetus auratus. Kind of experiment: Serum cholesterol level changes with relative to the control value (333(23)) in hamsters at a dose of 0.2% of diet for 1 week.
For experiment [26], the species on record is Mesocricetus auratus. Nature of the experiment: Serum cholesterol level change relative to the control value [306(27)] in hamsters at a dose of 0.2% of diet for 1 week.
Experiment [27] concerns Cricetinae gen. sp. Kind of experiment: Total serum cholesterol level with relative to the control value [306(27)] in hamsters at a dose of 0.2% of diet for 1 week. Type of experiment: functional, Cricetulus griseus.
Experiment [28] has as its target Low-density lipoprotein receptor (Homo sapiens) (UniProt P01130). Nature of the experiment: Capability of derepressing the transcription of human Low density lipoprotein receptor promoter in the presence of 25-hydroxycholesterol in CHO cells by luciferase assay; NA= Not active within the test range 0-20 ug/mL. The experiment is classed as cell-based. The gist of the method:
as §1

The test system of experiment [29] is Cricetinae gen. sp. Kind of experiment: Total serum cholesterol level relative to the control value (274(23)) in hamsters at a dose of 0.2% of diet for 1 week. The experiment is classed as functional, Cricetulus griseus.

Sequence of Low-density lipoprotein receptor (Homo sapiens) (P01130 whole entry, the tested form may be a part): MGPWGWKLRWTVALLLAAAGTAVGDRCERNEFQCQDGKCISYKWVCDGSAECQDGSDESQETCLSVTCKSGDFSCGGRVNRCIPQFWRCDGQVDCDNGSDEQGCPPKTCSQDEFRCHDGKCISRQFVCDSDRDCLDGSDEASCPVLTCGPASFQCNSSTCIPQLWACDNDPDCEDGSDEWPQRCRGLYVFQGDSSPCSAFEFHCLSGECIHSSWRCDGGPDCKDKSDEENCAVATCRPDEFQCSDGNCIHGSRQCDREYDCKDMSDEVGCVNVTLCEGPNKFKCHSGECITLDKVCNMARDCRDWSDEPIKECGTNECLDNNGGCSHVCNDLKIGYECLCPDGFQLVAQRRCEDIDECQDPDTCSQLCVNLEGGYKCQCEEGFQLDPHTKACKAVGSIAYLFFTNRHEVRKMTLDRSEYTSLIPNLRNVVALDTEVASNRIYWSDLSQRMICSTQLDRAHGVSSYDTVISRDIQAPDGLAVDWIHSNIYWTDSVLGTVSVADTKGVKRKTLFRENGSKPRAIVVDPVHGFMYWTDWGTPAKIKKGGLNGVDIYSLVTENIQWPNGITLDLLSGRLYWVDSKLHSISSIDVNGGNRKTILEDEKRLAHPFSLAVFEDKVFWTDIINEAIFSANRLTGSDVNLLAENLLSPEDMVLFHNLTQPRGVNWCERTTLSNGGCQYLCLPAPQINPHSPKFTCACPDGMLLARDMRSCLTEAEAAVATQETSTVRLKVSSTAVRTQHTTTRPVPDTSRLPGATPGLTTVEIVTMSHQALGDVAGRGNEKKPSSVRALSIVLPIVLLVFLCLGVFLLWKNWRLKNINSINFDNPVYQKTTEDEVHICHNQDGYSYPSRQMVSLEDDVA

Regarding `CC(C)CCC[C@@H](C)[C@H]1CC[C@H]2[C@@H]3CCC4[C@H](Cc5ccc(OC(F)(F)F)cc5)[C@H](O)CC[C@]4(C)[C@H]3CC[C@]12C` (stereo partly specified), the MA in [1] worked out at 71%. Besides, the EC30 in experiment [2] is 15000 nM. The outcome with CHO [3] was inactive. The Total cholesterol in the experiment with Cricetinae gen. sp. [4] was determined as 209 mg/dL. Besides, the Control in the experiment on Cricetinae gen. sp. [5] is -34%.
With `C=CC[C@H]1C2CC[C@H]3[C@@H]4CC[C@H]([C@H](C)CCCC(C)C)[C@@]4(C)CC[C@@H]3[C@@]2(C)CC[C@H]1O` (stereo partly specified), the MA in [1] was found to be 127%. The EC30 in experiment [2] came out at 2900 nM. Also, the Relative change in the experiment filed under Mesocricetus auratus [6] was -47%; in the experiment listed under Mesocricetus auratus [7], -47%; in the experiment listed under Mesocricetus auratus [12] it was -40%; in the experiment on Cricetinae gen. sp. [13] it was -50%; in the experiment listed under Mesocricetus auratus [14], -49%; in the experiment filed under Mesocricetus auratus [15], -51%. In addition, the figures for the Relative change in the experiment listed under Mesocricetus auratus [21] and in the experiment with Cricetinae gen. sp. [22] were -53% and -31%, respectively. The Total cholesterol stood at 174 mg/dL with Cricetinae gen. sp. [8]; 151 mg/dL with Cricetinae gen. sp. [9]; 168 mg/dL in the experiment with Cricetinae gen. sp. [10]; 167 mg/dL in the experiment with Cricetinae gen. sp. [11]; 213 mg/dL in the experiment with Cricetinae gen. sp. [16]; 199 mg/dL in the experiment on Cricetinae gen. sp. [18]. For the same molecule, the Total cholesterol was determined as 197 mg/dL with Cricetinae gen. sp. [19] and 188 mg/dL in the experiment on Cricetinae gen. sp. [20]. In the experiment on CHO [17], the Activity result is “Negative”. Besides, the result with CHO [3] was inactive.
`CC(C)CCC[C@@H](C)[C@H]1CC[C@H]2[C@@H]3CCC4[C@H](Cc5ccc(I)cc5)[C@H](O)CC[C@]4(C)[C@H]3CC[C@]12C` (stereo partly specified): the MA in experiment [1] is 80%. The 30% effect concentration (EC30) in experiment [2] was 2800 nM. The Relative change in the experiment listed under Mesocricetus auratus [23] is recorded as -37%. For the same molecule, the Total cholesterol in the experiment on Cricetinae gen. sp. [24] is 240 mg/dL. The Activity result in the experiment on CHO [17] is “Negative”. Also, in the experiment on CHO [3], the outcome was inactive.
For the molecule `C=C(Cl)C[C@H]1C2CC[C@H]3[C@@H]4CC[C@H]([C@H](C)CCCC(C)C)[C@@]4(C)CC[C@@H]3[C@@]2(C)CC[C@H]1O` (stereo partly specified), the MA in experiment [1] amounted to 141%. Also, in experiment [2], the EC30 was 1800 nM. Moreover, in the experiment listed under Mesocricetus auratus [25], the Relative change is -40%. This molecule also yielded a Total cholesterol in the experiment on Cricetinae gen. sp. [18] of 200 mg/dL. For the same molecule, in the experiment on CHO [3], the outcome was inactive.
Turning to `CC(C)CCC[C@@H](C)[C@H]1CC[C@H]2[C@@H]3CCC4[C@H](Cc5ccc(O)cc5)[C@H](O)CC[C@]4(C)[C@H]3CC[C@]12C` (stereo partly specified), the Relative change in the experiment listed under Mesocricetus auratus [26] is -15%. In the experiment with Cricetinae gen. sp. [27], this molecule displayed a Total cholesterol of 261 mg/dL. The EC30 result in experiment [28] is “inactive”.
Take `CC(C)CCC[C@@H](C)[C@H]1CC[C@H]2[C@@H]3CC[C@H]4[C@H](Cc5ccc(F)cc5)[C@@H](O)CC[C@]4(C)[C@H]3CC[C@]12C`: the Total cholesterol in the experiment with Cricetinae gen. sp. [29] came to 287 mg/dL. For the same molecule, the Relative change with Cricetinae gen. sp. [22] was determined as 5%.
